PubChem BioAssay AID623932 (Vanderbilt High Throughput Screening Facility, 2012)
Activity calls are given as the source filed them.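 Rule for the calls: active = at one tested dose, specific binding or response inhibited over 50%; inactive = the rest.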

Assay: broad binding selectivity at GPCRs, channels, transporters – biochemical, Ricerca panel, selectivity assay, profiling panel (AID 623932)
Settings: Ricerca radioligand binding panel, % inhibition, at 10 µM, stronger effect = higher value
Method in brief: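 Read-out basis: % loss of selective radioligand binding. Test system: panel of radioligand binding assays across multiple targets. Control set: reference standards included in every panel assay.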

Cc1cc(NC(=O)Nc2ccc(F)c(F)c2)n(-c2ccccc2)n1
inhibition (NMDA binding inhibition): 21%
inhibition: 60% (inactive)
inhibition (measured here: 5-HT2B binding inhibition): 46%
inhibition (measured here: DAT binding inhibition): 12%
inhibition (measured here: GABA-A flunitrazepam binding inhibition): 24%
inhibition (measured here: GABA-A muscimol binding inhibition): 49%
inhibition (measured here: NET binding inhibition): 15%
inhibition (measured here: NPY Y1 binding inhibition): 24%
inhibition (measured here: P2X binding inhibition): 16%
inhibition (measured here: dopamine D2S binding inhibition): 16%
inhibition (measured here: hERG binding inhibition): 10%
inhibition (measured here: imidazoline I2 binding inhibition): 20%
inhibition (measured here: mu opioid binding inhibition): 21%
